Assay results reported in PMC8535816 (Science Advances, 2021).
Positions of bridges follow the written chain, without caps; N, C: chain ends. No end group written: not given here. *: point of attachment. Biotin = O=C1N[C@H]2[C@H](CS[C@H]2CCCCC(=O)*)N1; Ahx = NCCCCCC(=O)O

Tests used:
OCN^−/− mice [1] = assay: ICV delivery of OCN into OCN^−/− mice: OPC/OL numbers and myelin proteins; format: in vivo, mouse; details: ICV 100 ng/day for 10 days
Procedure, shortened: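 OCN−/− mice received synthesized mouse OCN at 100 ng/day, or PBS, by ICV infusion for 10 days. For proliferation, BrdU at 100 μg/g was given i.p. 2 days before sacrifice, and sections were co-stained for BrdU/PDGFRα. For differentiation, BrdU at 200 μg/g was pulsed for four consecutive days from the start of treatment, with BrdU/CC1 co-staining at the end. Positive cells were counted per 0.25 mm2 in CC.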

[2] = OCN level in CC and SC after ICV delivery into OCN^−/− mice; format: in vivo, mouse; details: ICV infusion 100 ng/day for 10 days, n = 5
[3] = molecular target: human GPR37 overexpressed on HEK293-based cells (human) (UniProt O15354); assay: saturation binding of biotinylated ligand to transfected cells
primary rat OLs [4] = assay: cAMP production in primary rat OLs; format: cell-based
Procedure, shortened: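 Rat OPCs were transduced with lentiviral shRNA against GPR37 and kept with CNTF and T3 for 48 h. They were then plated at 1 × 10^4/well on poly-L-lysine. Cells received forskolin plus the test compound at the indicated concentrations for 30 min. Intracellular cAMP was measured by cAMP-Glo Max luminescence to give concentration-response curves. Runs were repeated at least four times, each in triplicate.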

OCN^−/− mice [5] = assay: Hot plate test; format: in vivo; details: mouse OCN 50 ng/g i.p. for 10 days, hot plate 53°C, n ≥ 6
Procedure, shortened: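 Mice aged 8 weeks were placed on a hot plate held at 53°C. Latency was scored as the time to lick or flick a hind paw, or to jump. The plate temperature was calibrated to give a withdrawal response within 10 to 15 s in control mice. OCN−/− mice received synthesized mouse OCN at 50 ng/g body weight i.p. for 10 days before testing.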

human GPR37 [6] = molecular target: T1, human GPR37 (Homo sapiens, UniProt O15354); assay: ERK phosphorylation; format: cell-based; details: OCN 20 nM; GPR37-transfected HEK293 cells; immunoblot
T1 sequence (O15354 27-613): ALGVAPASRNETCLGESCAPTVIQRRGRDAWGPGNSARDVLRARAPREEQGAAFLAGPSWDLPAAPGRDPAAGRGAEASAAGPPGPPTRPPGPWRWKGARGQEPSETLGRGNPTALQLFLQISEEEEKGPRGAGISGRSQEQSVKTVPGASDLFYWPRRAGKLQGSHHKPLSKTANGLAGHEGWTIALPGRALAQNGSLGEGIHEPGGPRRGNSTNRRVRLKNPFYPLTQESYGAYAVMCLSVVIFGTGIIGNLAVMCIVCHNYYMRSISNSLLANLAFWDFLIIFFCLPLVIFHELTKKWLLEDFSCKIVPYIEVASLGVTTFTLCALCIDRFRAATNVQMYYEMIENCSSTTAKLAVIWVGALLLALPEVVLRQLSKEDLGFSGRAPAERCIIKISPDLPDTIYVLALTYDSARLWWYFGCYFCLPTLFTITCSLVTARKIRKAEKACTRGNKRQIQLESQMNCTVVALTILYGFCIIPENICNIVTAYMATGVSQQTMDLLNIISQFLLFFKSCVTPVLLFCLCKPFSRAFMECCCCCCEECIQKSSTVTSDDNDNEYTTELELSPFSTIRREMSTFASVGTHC
Procedure, shortened: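 Human GPR37 introduced into HEK293 cells by calcium-phosphate transfection, then exposed to OCN 20 nM. Lysates made in RIPA buffer with protease inhibitors and assayed by BCA. 30–50 μg protein run on SDS-PAGE and blotted to PVDF or nitrocellulose. Blocked in 5% milk for 1 h, primary antibody overnight at 4°C, HRP secondary for 1 h at room temperature.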

human GPR37L1 [7] = assay: PRESTO-Tango β-arrestin recruitment, GPR37L1-transfected HTLA cells; format: cell-based; details: cells expressing GPR37L1 (HTLA)
Procedure, shortened: (§1)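 HTLA cells (HEK293 carrying a tTA-luciferase reporter and β-arrestin2–TEV), kept under puromycin 2 μg/ml plus hygromycin B 100 μg/ml, expressing GPR37-Tango or GPR37L1-Tango. Seeded on poly-L-lysine; the next day given graded OCN concentrations in assay buffer for 24 h. Luciferase reagent (20-fold diluted) added for 15–20 min at 20–25°C; luminescence read as RLU. Concentration-response curves fitted.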

neurons = neurons (DRN, MRN, VTA, CA3); ref [16], [22], [51]; cited from earlier work
OLs from GPR37^−/− mice = assay: MBP expression in primary OLs from GPR37^−/− mice; format: cell-based, mouse; details: OPC from GPR37^−/− mice induced with T3; n = 3 independent experiments
Procedure, shortened: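 Primary OPCs were isolated from P7–P8 GPR37−/− mouse pups. They were differentiated into mature OLs with T3 and CNTF, then treated with the test compound. OPC purity and OL induction were checked with specific markers.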

primary rat OLs [8] = assay: Myrf expression in primary rat OLs; format: cell-based; details: n = 3 independent experiments
Procedure, shortened: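 OPCs came from forebrains of P1–P2 Sprague-Dawley rats. Mixed glia were grown up to 12 days on poly-L-lysine, and microglia were removed by shaking at 200 rpm. OPCs were transduced with lentiviral shRNA against GPR37, then differentiated with CNTF and T3 for 48 h. The resulting OLs were treated with the test compound in differentiation medium for 48 h before analysis.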

primary rat OLs [9] = assay: Myelin PLP1 and MBP expression in primary rat OLs/OPCs in differentiation medium; format: cell-based; details: n = 3 independent experiments
human GPR37 [10] = molecular target: T1, human GPR37; assay: cAMP production, GPR37-transfected HEK293 cells; format: cell-based; details: forskolin and/or OCN 30 min, cAMP-Glo Max
Procedure, shortened: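 HEK293 cells were transfected with human GPR37 for 48 h, then seeded on poly-L-lysine-coated plates. They were exposed to forskolin and/or graded OCN for 30 min. cAMP was measured by luminescent cAMP-Glo Max assay. At least four experiments, each in triplicate.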

[11] = system: OLs derived from primary rat OPCs; assay: OL cell viability; format: cell-based; details: OCN 0 to 50 nM, up to 72 hours; MTT; n = 3 independent experiments
Procedure, shortened: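 Rat OPCs were plated on poly-L-lysine at 1 × 10^4 per well in 96-well plates, in the presence of CNTF and T3. Cells were exposed to the test compound at 0 to 50 nM, or for up to 72 h. Viability was read with a commercial MTT kit.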

GPR37^−/− mice = assay: ICV delivery of OCN into GPR37^−/− mice: myelin PLP1 and MBP; format: in vivo, mouse; details: ICV 100 ng/day for 10 days, n ≥ 6
Procedure, shortened: (§2)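 Synthesized mouse OCN at 100 ng/day, or PBS, was infused ICV for 10 days before analysis. Tissue protein was extracted in RIPA buffer with protease inhibitors and quantified by BCA. Then 30 to 50 μg was run on SDS-PAGE and blotted. Blots were blocked in 5% milk for 1 h, incubated with primary antibody overnight at 4°C, then with HRP-secondary for 1 h at room temperature.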

primary rat OLs [12] = assay: ERK phosphorylation; format: cell-based
WT mice = assay: ICV delivery of OCN into WT mice: myelin PLP1 and MBP; format: in vivo, mouse; details: ICV 100 ng/day for 10 days, n ≥ 6
Procedure, shortened: as §2

human GPR37 [13] = molecular target: T1, human GPR37; assay: PRESTO-Tango β-arrestin recruitment, GPR37-transfected HTLA cells; format: cell-based
Procedure, shortened: as §1

[14] = ref [15]–[18]; cited from earlier work
primary rat OPCs = assay: OPC proliferation; format: cell-based; details: OCN 20 nM; EdU incorporation; n = 3 independent experiments
Procedure, shortened: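 Primary rat OPCs (P1–P2 Sprague-Dawley forebrain) were plated on poly-L-lysine at 1 × 10^4/well in 96-well plates. They were treated with the test compound at 20 nM before assessment. Proliferation was read by EdU incorporation with a commercial kit.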

human GPR37 [15] = molecular target: T1, human GPR37; assay: Intracellular calcium; format: cell-based; details: then OCN, GPR37-transfected HEK293-GCaMP6s cells
Procedure, shortened: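 HEK293 cells stably expressing GCaMP6s (made by lentiviral infection of HEK293T) were transfected with human GPR37 for 48 h. Medium was swapped for HBSS with Ca2+/Mg2+ and cells held at 37°C for 30 min. Pretreatment was anti-GPR37 antibody or pertussis toxin, then OCN 20 nM. GCaMP6s fluorescence was imaged at 1 s intervals.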

human GPR37L1 [16] = assay: Saturation binding of biotinylated OCN, GPR37L1-transfected cells; details: 2 hours at 37°C
Procedure, shortened: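 HEK293T cells were transfected with GPR37L1 and replated on poly-L-lysine at 36 h. After 24 h they received serial dilutions of biotinylated OCN in 0.5% BSA/Ca2+/Mg2+ PBS for 2 h at 37°C. Cells were then washed, fixed in 4% PFA, permeabilised with 0.3% Triton, given extra-avidin peroxidase for 30 min and TMB, and read at 450 nm. Nonspecific binding used 100 μM unlabelled OCN; specific binding was total minus nonspecific; Kd came from saturation curves.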

Substance: YLGASVPSPDPLEPTREQCELNPACDELSDQYGLKTAYKRIYGITI [mouse OCN]
- BrdU^+/CC1^+ differentiation OLs (OCN^−/− mice [1]; CC of OCN^−/− mice): decreased
- CC1^+ cells (OCN^−/− mice [1]; CC of OCN^−/− mice): decreased
- numbers of BrdU^+/PDGFRα^+ proliferative OPCs (OCN^−/− mice [1]; CC of OCN^−/− mice): rarely affected
- numbers of total PDGFRα^+ OPCs (OCN^−/− mice [1]; OCN^−/− mice): rarely affected
- expression of myelin PLP1 and MBP (OCN^−/− mice [1]; white matter regions (CC, SC) of OCN^−/− mice, n = 6): decreased
- OCN level in CC and SC [2]: significant increase

Substance: biotinylated osteocalcin (OCN), species not stated (peptide)
- Kd [3]: 14.1 nM

Substance: osteocalcin (YLGASVPSPDPLEPTREQCELNPACDELSDQYGLKTAYKRIYGITI; biotin (Biotin Protein Labeling Kit, Roche; sites not stated)) [OCN]
- OCN-induced inhibition of intracellular cAMP production with GPR37 silenced (primary rat OLs [4]; GPR37 shRNA): substantially prevented
- intracellular cAMP level (primary rat OLs [4]; forskolin and OCN 30 min): reduction of the intracellular cAMP level
- deficit of thermal sensitivity (paw lick latency) (OCN^−/− mice [5]): partially rescued
- ERK phosphorylation (human GPR37 [6]): stimulated ERK phosphorylation
- luciferase responses (β-arrestin recruitment) (human GPR37L1 [7]): failed to exert luciferase responses
- synthesis of monoamine neurotransmitters (neurons): promote the synthesis of monoamine neurotransmitters
- synthesis of γ-aminobutyric acid (GABA) (neurons): reduce the synthesis of γ-aminobutyric acid (GABA)
- myelin MBP response to OCN, GPR37 absent (OLs from GPR37^−/− mice): unresponsive
- down-regulation of Myrf by OCN with GPR37 knockdown (primary rat OLs [8]; GPR37 shRNA, OCN 20 nM): abolished
- expression of Myrf (primary rat OLs [8]): dose-dependently inhibited
- OCN's suppression of the MBP level with GPR37L1 silenced (primary rat OLs [9]; primary rat OLs, GPR37L1 shRNA): unable to inhibit OCN’s suppression of the MBP level
- expression of myelin PLP1 and MBP (primary rat OLs [9]; primary rat OPCs in differentiation medium, immunoblot, immunostaining): dose-dependent reduction
- cAMP production (human GPR37 [10]): significantly inhibited cAMP production
- OL cell viability [11]: no effects
- expression of myelin PLP1 and MBP in CC (GPR37^−/− mice): absent
- ERK phosphorylation (primary rat OLs [12]; myelinating primary rat OLs): boost of ERK phosphorylation
- expression of myelin PLP1 and MBP in CC (WT mice): significant down-regulation
- luciferase activity (β-arrestin recruitment) (human GPR37 [13]): dose-dependent increase
- ability of crossing the blood-brain barrier [14]: crossing the blood-brain barrier (BBB)
- OPC proliferation (primary rat OPCs): no effects

Substance: pertussis toxin [PTX, reference compound]
- effect of pretreatment on OCN-caused reduction of the intracellular cAMP level (primary rat OLs [4]; PTX pretreatment): blocked
- effect of pretreatment on OCN-caused boost of ERK phosphorylation (primary rat OLs [12]; PTX pretreatment, primary rat OLs): blocked
- effect of pretreatment on OCN-triggered increase of iCa^2+ (human GPR37 [15]): abolished

Substance: {Biotin-Ahx}-YLGASVPSPDPLEPTREQCELNPACDELSDQYGLKTAYKRIYGITI (disulfide 19-25; N-terminus assumed) [biotinylated OCN]
- binding to GPR37L1 (human GPR37L1 [16]): bound to GPR37 rather than GPR37L1
